This is an account of results in ChEMBL document CHEMBL1134393, “Synthesis and biological activity of analogues of the antidiabetic/antiobesity agent 3-guanidinopropionic acid: discovery of a novel aminoguanidinoacetic acid antidiabetic agent” (2001).

Broadly, the Inhibition is the share of the control response that was lost under treatment. A low value points to little suppression.

Chain of Creatine kinase M-type (Oryctolagus cuniculus) (P00563 whole entry, looked up): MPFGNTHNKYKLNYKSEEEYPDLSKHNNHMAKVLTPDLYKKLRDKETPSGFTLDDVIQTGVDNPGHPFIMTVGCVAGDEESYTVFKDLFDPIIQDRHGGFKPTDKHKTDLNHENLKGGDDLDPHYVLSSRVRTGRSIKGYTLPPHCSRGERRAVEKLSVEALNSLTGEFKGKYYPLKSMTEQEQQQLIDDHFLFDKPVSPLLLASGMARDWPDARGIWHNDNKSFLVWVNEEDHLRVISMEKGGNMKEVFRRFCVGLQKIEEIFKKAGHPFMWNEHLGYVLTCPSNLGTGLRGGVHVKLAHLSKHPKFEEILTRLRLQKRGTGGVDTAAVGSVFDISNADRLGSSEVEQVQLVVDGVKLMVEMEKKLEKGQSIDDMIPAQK

One test deals with A10. The test is described as follows: (§1) In vitro [14C]- creatine uptake (1 mM) was determined in rat A10 smooth muscle cells at a concentration of (1 mM). In kind it is functional. Summed up: (§2)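 Rat A10 smooth muscle cells grown in DMEM with 10% FBS and used in log-phase growth. Cells washed, then incubated at 37 °C in Hanks buffer (pH 7.4, 10 mM Hepes, 20 mM glucose, 0.2% fatty-acid-free BSA) with [14C]creatine (1 mM) plus test compound (1 mM) for 30–120 min. Ice-cold washes, NaOH lysis, scintillation counting. Uptake normalised to medium specific activity and extract protein; reported as % inhibition.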
The compound `N=C(N)NCCC(=O)O` [OMPENACLID] returned an Inhibition of 97%.

A further test is filed under the species Rattus norvegicus. The description is as §1. The format is functional. An outline of the steps:
as §2
Compound `N=C(N)NNCC(=O)O` showed an Inhibition of 36%.

Tested on in the next test: not listed separately
The test is described as follows: In vivo blood glucose was determined in obese, hyperglycemic, hyperinsulinemic, insulin-resistant KKAy mice after a dose of 500 mg/kg for 4 days. In kind it is functional, Mus musculus. An outline of the steps:
(§3)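 KKAy mice (KK female × Ay male cross) allocated to treatment or control groups (n = 6) after pretest glucose. Compound given in food, equivalent to 500 mg/kg per day for 4 days. Nonfasting blood drawn from the retroorbital sinus; glucose measured by autoanalyzer. Result expressed as treated/control glucose ratio (T/C). Wilcoxon rank sum test applied when T/C < 0.80.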
As for `O=C(O)CCNc1[nH]cnc2ncnc1-2`, the “MISS T/C” value came to 0.85.

As to `CCCCCC(CN=C(N)N)C(=O)O` (stereo unspecified), the “MISS T/C” value came to 0.79.

For `Cl.N=C(N)NC/C(=N/O)C(=O)O`, the “MISS T/C” value is 0.97.

With `N=C(N)c1ccccc1NCCC(=O)O`, the “MISS T/C” value turned out to be 0.73.

Consider `N=C(N)NCCCC(=O)O`, for which the “MISS T/C” value came out at 0.8.

Regarding `Cl.N=C(N)NCCC(=O)NO`, the “MISS T/C” value came out at 1.05.

Turning to `N=C(N)N1CCCCC1CC(=O)O` (stereo unspecified), the “MISS T/C” value is on record as 0.91.

`N=C(N)NOCC(=O)O`: the “MISS T/C” value was 0.83.

Consider `Cl.N=C(N)S/C=C\C(=O)O`, for which the “MISS T/C” value was determined as 0.95.

For `N=C(N)NCCS(=O)(=O)O`, the “MISS T/C” value is listed as 0.91.

`O=C(O)CCNc1nccs1`: the “MISS T/C” value is recorded as 0.99.

On to `CCOC(=O)CCN=C(N)N.Cl`, for which the “MISS T/C” value came out at 0.87.

In the case of `NC(=O)NCCC(=O)O`, the “MISS T/C” value turned out to be 1.06.

`CSC(=N)NCCC(=O)O`: the “MISS T/C” value is 1.1.

In the case of `N=C(N)Nc1ccc(C(=O)O)cc1` [4-GUANIDINO-BENZOIC ACID], the “MISS T/C” value is given as 0.8.

Consider `N=C(N)NCCC[C@H](N)C(=O)O` [ARGININE], for which the “MISS T/C” value is 1.02.

Consider `Nc1ncnc2c1cnn2CCC(=O)O`, for which the “MISS T/C” value is 1.27.

With `O=C(O)CCNC1=NCCN1`, the “MISS T/C” value is given as 0.97.

Consider `CNC(CN=C(N)N)C(=O)O.Cl.Cl` (stereo unspecified), for which the “MISS T/C” value was 0.96.

On to `N/C(=N/CCC(=O)O)N[N+](=O)[O-]`, for which the “MISS T/C” value was determined as 0.84.

`Cl.Cl.N/C(=N\CCC(=O)O)c1ccccc1N`: the “MISS T/C” value was found to be 0.92.

Consider `Nc1cccc[n+]1CCC(=O)[O-]`, for which the “MISS T/C” value is reported as 1.07.

`N=C(N)S/C=C\C(=O)O` [ZAPA]: the MISS T/C was found to be 0.68.

As for `Cl.NC(=O)CCN=C(N)N`, the “MISS T/C” value came to 0.96.

As for `O=C(O)CCNC1=NCCS1`, the “MISS T/C” value came out at 0.85.

As to `O=C(O)CCNc1nc2ccccc2s1`, the “MISS T/C” value worked out at 0.87.

As for `CC(CC(=O)O)N=C(N)N` (stereo unspecified), the “MISS T/C” value was 0.77.

On to `CC(=N)NCCC(=O)O`, for which the “MISS T/C” value worked out at 0.77.

In the case of `Cl.N=C(N)SCC(=O)O`, the “MISS T/C” value was 0.86.

As for `N[C@@H](Cc1c[nH]cn1)C(=O)O` [HISTIDINE], the “MISS T/C” value stood at 0.8.

Take `N=C(N)N1CCCC(C(=O)O)C1` (stereo unspecified): the “MISS T/C” value came to 1.

On to `N=C(N)NC(CC(=O)O)c1ccccc1` (stereo unspecified), for which the “MISS T/C” value came out at 0.95.

Turning to `N/C(S)=N/CCC(=O)O`, the “MISS T/C” value amounted to 0.99.

`O=C(O)CCNc1ncccn1`: the “MISS T/C” value stood at 1.01.

In the case of `CCc1cc(O)nc(NCCC(=O)O)n1`, the “MISS T/C” value came out at 0.96.

Consider `N=C(N)NCC(=O)O` [GUANIDINO ACETATE], for which the MISS T/C was 0.62.

Turning to `C/N=C(\NC)SCCC(=O)O.Cl`, the “MISS T/C” value is listed as 1.06.

Consider `CCCCCCN=C(N)NCCC(=O)O`, for which the “MISS T/C” value is listed as 0.85.

With `N=C(N)NCCc1nnn[nH]1`, the “MISS T/C” value worked out at 0.94.

On to `N=C(N)NCC(S)C(=O)O` (stereo unspecified), for which the “MISS T/C” value was found to be 0.83.

On to `COC(=O)NC(=N)NCCC(=O)O`, for which the “MISS T/C” value is reported as 0.88.

Consider `N=C(N)NCC(O)C(=O)O` (stereo unspecified), for which the “MISS T/C” value was determined as 1.1.

With `N=C(N)N[C@H]1CCC[C@H]1C(=O)O`, the “MISS T/C” value worked out at 0.97.

For the compound `CN(C)C(=N)SCCC(=O)O.Cl`, the “MISS T/C” value is 1.08.

Regarding `Nc1ccc[n+](CC(=O)O)c1.[Cl-]`, the “MISS T/C” value stood at 0.94.

For the compound `CC(=O)NC(=N)NCCC(=O)O`, the “MISS T/C” value is 0.88.

Consider `Nc1cccc(CC(=O)O)n1`, for which the “MISS T/C” value worked out at 1.08.

As to `O=C(O)CCn1cccn1`, the “MISS T/C” value was 1.11.

Regarding `O=C(O)CCn1ccnc1`, the “MISS T/C” value is reported as 0.81.

For `N=C(N)c1cccn1CCC(=O)O`, the “MISS T/C” value was 0.93.

Turning to `N=C(N)NCC(Cc1ccccc1)C(=O)O` (stereo unspecified), the “MISS T/C” value is 0.93.

For the compound `Cl.N=C(N)SCCCC(=O)O`, the “MISS T/C” value is 0.87.

Turning to `N=C(N)NCCP(=O)(O)O`, the “MISS T/C” value came to 0.81.

In the case of `O=C(O)CCNc1nc2ccccc2[nH]1`, the “MISS T/C” value is 0.95.

As to `Cl.NC(N)=NC[C@@H](N)C(=O)O`, the “MISS T/C” value was 0.92.

For `N=C(N)N[C@H]1CCCC[C@@H]1C(=O)O`, the “MISS T/C” value is recorded as 0.93.

Turning to `Cl.N=C(N)CCCC(=O)O`, the “MISS T/C” value is 0.93.

Turning to `CCCCCC(CC(=O)O)N=C(N)N` (stereo unspecified), the “MISS T/C” value is 0.88.

`C/N=C(\N)SCCC(=O)O.Cl` registered an MISS T/C of 0.59.

Regarding `O=C(O)Cc1c[nH]cn1` [IMIDAZOLE ACETIC ACID], the MISS T/C is 0.68.

Compound `NC(N)=NC[C@H](N)C(=O)O` yielded an MISS T/C of 0.35.

`Cl.N=C(N)CSCC(=O)O`: the “MISS T/C” value is listed as 0.92.

Consider `N=C(N)NCCc1c[nH]c(S)n1`, for which the “MISS T/C” value is given as 0.8.

Consider `O=C(O)CCNc1ccccn1`, for which the MISS T/C turned out to be 0.2.

With `N#CN/C(N)=N\CCC(=O)O`, the “MISS T/C” value came out at 0.92.

As to `N=C(N)N[C@H]1CCC[C@@H]1C(=O)O`, the “MISS T/C” value worked out at 0.9.

`N=C(N)NNCC(=O)O` returned an MISS T/C of 0.61.

On to `CC(CN=C(N)N)C(=O)O` (stereo unspecified), for which the “MISS T/C” value was 0.86.

Regarding `C/N=C(\N)NCCC(=O)O`, the “MISS T/C” value is given as 1.02.

For the compound `N=C(N)N[C@H]1CCCC[C@H]1C(=O)O`, the “MISS T/C” value was 0.92.

`Nc1ncnc2nn(CCC(=O)O)cc12`: the “MISS T/C” value was found to be 1.08.

For `CN(CCC(=O)O)C(=N)N`, the “MISS T/C” value turned out to be 1.02.

Take `N=C(N)SCCC(=O)O`: the MISS T/C stood at 0.53.

With `N=C(N)c1ccc(CC(=O)O)[nH]1`, the “MISS T/C” value is 1.1.

In a further test the target is Sodium- and chloride-dependent creatine transporter 1 (Rattus norvegicus) (UniProt P28570). In words: In vitro [14C]- creatine uptake (1 mM) was determined in rat A10 smooth muscle cells at a concentration of (1 mM).
Compound `CN(CC(=O)O)C(=N)N` [CREATINE] displayed an Inhibition of 92%.

A further test addresses Creatine kinase M-type (Oryctolagus cuniculus) (UniProt P00563). In words: In vitro kinase activity (phosphorylation) of creatine kinase was determined.
In turn, `N=C(N)NCCC(=O)O` [OMPENACLID] yielded an Activity of 5.

In turn, `CN(CC(=O)O)C(=N)N` [CREATINE] showed an Activity of 100.

`N=C(N)NNCC(=O)O` displayed an Activity of 0.5.

Tested on in the next test: not listed separately
In words: In vivo blood glucose was determined in obese, hyperglycemic, hyperinsulinemic, insulin-resistant […] after a dose of 500 mg/kg for 4 days. In kind it is functional, Mus musculus. An outline of the steps:
as §3
For `N=C(N)NCCC(=O)O` [OMPENACLID], the MISS T/C is 0.52.
